Source: ChEMBL document CHEMBL3856209, “Novel pyrazolopyridine derivatives as potential angiogenesis inhibitors: Synthesis, biological evaluation and transcriptome-based mechanistic analysis” (Eur J Med Chem, 2016)
Activity calls are given as the source filed them.

Assays:
HUVEC [1] = assay: Effect on ACLY gene expression in serum-starved HUVEC after 6 hrs by microarray analysis relative to control; assay type: functional, Homo sapiens
Procedure, shortened: (§1)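 Serum-starved confluent HUVEC treated with 2 μM compound or DMSO in 2.5% FBS for 6 h or 24 h; RNA hybridized to Illumina Human-HT12 arrays. Data background-corrected, vst-transformed and rsn-normalized. Differential probes called by moderated paired t-test (limma) at p < 0.05 and log2 fold change >|0.5| vs DMSO.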

HUVEC [2] = assay: Effect on EMCN gene expression in serum-starved HUVEC after 6 hrs by microarray analysis relative to control; assay type: functional, Homo sapiens
Procedure, shortened: (§2)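 Confluent serum-starved HUVEC (primary, pooled from 3–5 donors, passage ≤4) treated with 2 μM compound or DMSO vehicle in 2.5% FBS for 6 h or 24 h. Total RNA hybridized to Illumina Human-HT12 arrays, background-corrected, vst-transformed and rsn-normalized. Differential expression versus DMSO by moderated paired t-test (p < 0.05, |log2 fold change| > 0.5).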

HUVEC [3] = assay: Effect on FAM213A gene expression in serum-starved HUVEC after 6 hrs by microarray analysis relative to control; assay type: functional, Homo sapiens; procedure, shortened: as §2
HUVEC [4] = assay: Effect on HAVCR2 gene expression in serum-starved HUVEC after 6 hrs by microarray analysis relative to control; assay type: functional, Homo sapiens; procedure, shortened: as §2
HUVEC [5] = assay: Effect on HJURP gene expression in serum-starved HUVEC after 6 hrs by microarray analysis relative to control; assay type: functional, Homo sapiens
HUVEC [6] = assay: Effect on HLA-DPA1 gene expression in serum-starved HUVEC after 6 hrs by microarray analysis relative to control; assay type: functional, Homo sapiens
Procedure, shortened: (§3)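 Confluent, serum-starved HUVEC (pooled from 3–5 donors, passage ≤4) treated with 2 μM compound or vehicle with 2.5% FBS for 6 h or 24 h. Total RNA hybridized to Illumina Human-HT12 arrays. Data were background-corrected, vst-transformed and rsn-normalized. Hits called by moderated paired t-test versus DMSO-treated cells, p < 0.05 and log2 fold change >|0.5|.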

HUVEC [7] = assay: Effect on HMGCR gene expression in serum-starved HUVEC after 6 hrs by microarray analysis relative to control; assay type: functional, Homo sapiens; procedure, shortened: as §3
HUVEC [8] = assay: Effect on MGARP gene expression in serum-starved HUVEC after 6 hrs by microarray analysis relative to control; assay type: functional, Homo sapiens
Procedure, shortened: (§4)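 Serum-starved confluent HUVEC (pooled from 3–5 donors, passage ≤4) were treated with 2 μM compound or vehicle in 2.5% FBS for 6 h or 24 h, and total RNA was isolated. Hybridization was on Illumina Human-HT12. Data were processed with bgAdjust, vst and rsn normalization. Changes versus DMSO were called by moderated paired t-test at p < 0.05 and |log2 fold change| > 0.5.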

HUVEC [9] = assay: Effect on PLK4 gene expression in serum-starved HUVEC after 6 hrs by microarray analysis relative to control; assay type: functional, Homo sapiens; procedure, shortened: as §4
HUVEC [10] = assay: Effect on SMC4 gene expression in serum-starved HUVEC after 6 hrs by microarray analysis relative to control; assay type: functional, Homo sapiens
HUVEC [11] = assay: Effect on TMEM154 gene expression in serum-starved HUVEC after 6 hrs by microarray analysis relative to control; assay type: functional, Homo sapiens
HUVEC [12] = assay: Effect on VCAM1 gene expression in serum-starved HUVEC after 6 hrs by microarray analysis relative to control; assay type: functional, Homo sapiens
HUVEC [13] = assay: Effect on ANGPT2 gene expression in serum-starved HUVEC after 24 hrs by microarray analysis relative to control; assay type: functional, Homo sapiens
Procedure, shortened: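 Serum-starved confluent HUVEC (primary, pooled from 3–5 donors, passage ≤4) treated with 2 μM test compound or DMSO vehicle (working dilutions ≤0.1% v/v) in presence of 2.5% FBS for 6 h or 24 h; total RNA hybridized to Illumina Human-HT12 arrays; background correction, vst, rsn normalization; moderated paired t-test versus DMSO, thresholds p < 0.05 and log2 fold change >|0.5|.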

HUVEC [14] = assay: Effect on ANKRD1 gene expression in serum-starved HUVEC after 24 hrs by microarray analysis relative to control; assay type: functional, Homo sapiens; procedure, shortened: as §1
HUVEC [15] = assay: Effect on CD34 gene expression in serum-starved HUVEC after 24 hrs by microarray analysis relative to control; assay type: functional, Homo sapiens; procedure, shortened: as §2
HUVEC [16] = assay: Effect on CDK1 gene expression in serum-starved HUVEC after 24 hrs by microarray analysis relative to control; assay type: functional, Homo sapiens; procedure, shortened: as §1
HUVEC [17] = assay: Effect on EGR1 gene expression in serum-starved HUVEC after 24 hrs by microarray analysis relative to control; assay type: functional, Homo sapiens; procedure, shortened: as §3
HUVEC [18] = assay: Effect on EIF3CL gene expression in serum-starved HUVEC after 24 hrs by microarray analysis relative to control; assay type: functional, Homo sapiens; procedure, shortened: as §2
HUVEC [19] = assay: Effect on FEN1 gene expression in serum-starved HUVEC after 24 hrs by microarray analysis relative to control; assay type: functional, Homo sapiens; procedure, shortened: as §2
HUVEC [20] = assay: Effect on FUCA1 gene expression in serum-starved HUVEC after 24 hrs by microarray analysis relative to control; assay type: functional, Homo sapiens; procedure, shortened: as §2
HUVEC [21] = assay: Effect on HLA-DPA1 gene expression in serum-starved HUVEC after 24 hrs by microarray analysis relative to control; assay type: functional, Homo sapiens; procedure, shortened: as §3
HUVEC [22] = assay: Effect on KITLG gene expression in serum-starved HUVEC after 24 hrs by microarray analysis relative to control; assay type: functional, Homo sapiens; procedure, shortened: as §4
HUVEC [23] = assay: Effect on LSS gene expression in serum-starved HUVEC after 24 hrs by microarray analysis relative to control; assay type: functional, Homo sapiens; procedure, shortened: as §4
HUVEC [24] = assay: Effect on MVD gene expression in serum-starved HUVEC after 24 hrs by microarray analysis relative to control; assay type: functional, Homo sapiens; procedure, shortened: as §4
HUVEC [25] = assay: Effect on SPRY4 gene expression in serum-starved HUVEC after 24 hrs by microarray analysis relative to control; assay type: functional, Homo sapiens
HUVEC [26] = assay: Effect on SQLE gene expression in serum-starved HUVEC after 24 hrs by microarray analysis relative to control; assay type: functional, Homo sapiens
HUVEC [27] = assay: Effect on TMEM154 gene expression in serum-starved HUVEC after 24 hrs by microarray analysis relative to control; assay type: functional, Homo sapiens
[28] = Upregulation of HMGCS1 gene expression in serum-starved HUVEC at 2 uM after 24 hrs by qRT-PCR analysis; assay type: functional, cell-based; settings: Homo sapiens
[29] = Downregulation of HMOX1 gene expression in serum-starved HUVEC at 2 uM after 24 hrs by qRT-PCR analysis; assay type: functional, cell-based; settings: Homo sapiens
Procedure, shortened: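 Serum-starved confluent HUVEC treated with 2 μM compound or vehicle in 2.5% FBS for 24 h. Total RNA isolated and qRT-PCR run in triplicate (95 °C 5 min; 40 cycles of 95 °C 5 s, 58 °C 20 s, 72 °C 5 s), normalized to RPS18S. Fold change vs control, n = 3.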

[30] = target: Vascular endothelial growth factor receptor 2 (Homo sapiens) (UniProt P35968); assay: Inhibition of VEGF-165-induced VEGFR2 autophosphorylation at Tyr996 in serum-starved HUVEC at 2 uM preincubated for 2 hrs followed by VEGF-165 induction measured after 5 mins by Western blot analysis; assay type: cell-based
HUVEC [31] = assay: Effect on CDC20 gene expression in serum-starved HUVEC after 6 hrs by microarray analysis relative to control; assay type: functional, Homo sapiens; procedure, shortened: as §1
HUVEC [32] = assay: Effect on PNISR gene expression in serum-starved HUVEC after 6 hrs by microarray analysis relative to control; assay type: functional, Homo sapiens; procedure, shortened: as §4
HUVEC [33] = assay: Effect on SIVA1 gene expression in serum-starved HUVEC after 24 hrs by microarray analysis relative to control; assay type: functional, Homo sapiens
HUVEC [34] = assay: Effect on SLC30A7 gene expression in serum-starved HUVEC after 6 hrs by microarray analysis relative to control; assay type: functional, Homo sapiens

Chain of Vascular endothelial growth factor receptor 2 (Homo sapiens) (P35968 whole entry): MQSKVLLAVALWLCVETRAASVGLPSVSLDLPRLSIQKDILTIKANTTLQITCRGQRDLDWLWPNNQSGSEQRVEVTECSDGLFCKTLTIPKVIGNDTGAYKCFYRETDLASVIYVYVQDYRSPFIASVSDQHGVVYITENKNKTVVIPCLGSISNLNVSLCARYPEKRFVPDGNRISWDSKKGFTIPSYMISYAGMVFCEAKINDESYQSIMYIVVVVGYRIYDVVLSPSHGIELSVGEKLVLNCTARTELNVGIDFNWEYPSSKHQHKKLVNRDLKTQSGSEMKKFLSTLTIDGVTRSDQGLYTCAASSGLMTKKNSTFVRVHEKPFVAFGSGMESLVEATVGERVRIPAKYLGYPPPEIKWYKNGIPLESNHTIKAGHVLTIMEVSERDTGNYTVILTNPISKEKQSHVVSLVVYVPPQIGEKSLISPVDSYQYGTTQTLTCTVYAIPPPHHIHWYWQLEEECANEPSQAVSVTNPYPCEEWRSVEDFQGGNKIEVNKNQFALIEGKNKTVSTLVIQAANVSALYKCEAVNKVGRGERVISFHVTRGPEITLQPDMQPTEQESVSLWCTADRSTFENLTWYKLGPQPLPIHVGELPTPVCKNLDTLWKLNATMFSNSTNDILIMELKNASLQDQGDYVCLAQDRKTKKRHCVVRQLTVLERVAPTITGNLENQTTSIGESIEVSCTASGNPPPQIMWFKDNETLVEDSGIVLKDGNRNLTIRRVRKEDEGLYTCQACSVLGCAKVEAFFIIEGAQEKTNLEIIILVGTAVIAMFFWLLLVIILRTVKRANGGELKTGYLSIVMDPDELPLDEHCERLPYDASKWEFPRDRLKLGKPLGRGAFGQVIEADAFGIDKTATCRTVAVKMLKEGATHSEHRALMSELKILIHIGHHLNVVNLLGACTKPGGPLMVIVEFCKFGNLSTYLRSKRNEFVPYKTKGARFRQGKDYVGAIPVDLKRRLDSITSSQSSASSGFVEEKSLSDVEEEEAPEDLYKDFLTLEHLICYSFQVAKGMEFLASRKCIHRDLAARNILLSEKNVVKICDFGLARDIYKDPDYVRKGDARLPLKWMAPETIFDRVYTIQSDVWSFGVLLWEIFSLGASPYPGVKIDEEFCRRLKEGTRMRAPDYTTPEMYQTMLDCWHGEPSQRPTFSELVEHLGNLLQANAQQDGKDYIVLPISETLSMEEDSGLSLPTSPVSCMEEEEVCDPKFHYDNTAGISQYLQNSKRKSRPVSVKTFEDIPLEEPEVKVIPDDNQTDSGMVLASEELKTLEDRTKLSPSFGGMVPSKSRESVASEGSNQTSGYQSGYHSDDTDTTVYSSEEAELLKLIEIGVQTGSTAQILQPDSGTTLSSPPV

In the case of COc1ccc(Cn2nc(-c3ccccc3)c3cc(Nc4ccc(N5CCN(C)CC5)cc4)nc(N4CCN(C)CC4)c32)cc1, the “fold change (FC)” value (HUVEC [1]) is reported as 0.4312, the “fold change (FC)” value (HUVEC [2]) is reported as 0.2035 and the “fold change (FC)” value (HUVEC [3]) is reported as -0.0934. For the same compound, the “fold change (FC)” value (HUVEC [4]) was 0.9139, the “fold change (FC)” value (HUVEC [5]) was -0.1528 and the “fold change (FC)” value (HUVEC [6]) was 0.6583. The “fold change (FC)” value (HUVEC [7]) was 1.0317, the log2FC (HUVEC [8]) was -0.2938 and the “fold change (FC)” value (HUVEC [9]) was 0.1554. For the same compound, the “fold change (FC)” value (HUVEC [10]) was 0.0208, the “fold change (FC)” value (HUVEC [11]) was 0.2897 and the log2FC (HUVEC [12]) was 0.1271. The “fold change (FC)” value (HUVEC [13]) was 0.5736, the log2FC (HUVEC [14]) was 0.2203 and the “fold change (FC)” value (HUVEC [15]) was 0.5547. For the same compound, the log2FC (HUVEC [16]) was -0.5092, the log2FC (HUVEC [17]) was 0.5707 and the “fold change (FC)” value (HUVEC [18]) was -0.1982. For the same compound, the “fold change (FC)” value (HUVEC [19]) was -0.6, the “fold change (FC)” value (HUVEC [20]) was -1.0254 and the log2FC (HUVEC [21]) was -0.863. The log2FC (HUVEC [22]) was 0.5605, the log2FC (HUVEC [23]) was 1.6178 and the log2FC (HUVEC [24]) was 1.3802. For the same compound, the “fold change (FC)” value (HUVEC [25]) was 0.9471, the log2FC (HUVEC [26]) was 1.0535 - 1.1624 and the log2FC (HUVEC [27]) was 0.8028. For the same compound, the Activity [28] was “Active” and the Activity [29] was “Active”.

With COc1ccc(Cn2nc(-c3ccccc3)c3cc(Nc4ccc(N5CCN(C)CC5)cc4)nc(N4CCNCC4)c32)cc1 the inhibition [30] was “Active”.

In the case of COc1ccc(Cn2nc(-c3ccccc3)c3cc(Cl)nc(N4CCNCC4)c32)cc1, the “fold change (FC)” value (HUVEC [31]) is reported as 0.127, the log2FC (HUVEC [32]) is reported as 0.5127 and the log2FC (HUVEC [33]) is reported as -0.5225. It also gave a log2FC (HUVEC [34]) of 0.512.
